According to ChEMBL document CHEMBL1126205, “Novel spirosuccinimides with incorporated isoindolone and benzisothiazole 1,1-dioxide moieties as aldose reductase inhibitors and antihyperglycemic agents” (1992):

What was measured:
Mus musculus = assay: Antihyperglycemic activity measured as percent decrease in mice plasma glucose at 100 mg/Kg/day; format: functional
In short: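 Male db/db (C57BL/KsJ) mice, 4–6 per group, dosed at 100 mg/kg per day. Plasma glucose of the drug-treated group is expressed as percent decrease relative to a vehicle-treated control group. Values are mean ± SE, with p < 0.05 marked.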

[1] = molecular target: Aldo-keto reductase family 1 member B1 (Bos taurus) (UniProt P16116); assay: In vitro aldose reductase inhibitory activity measured by NADPH-dependent inhibition of glyceraldehyde reduction in a partially purified bovine lens preparation at 10E-6 M
In short: (§1)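 Aldose reductase partially purified from bovine lens. Inhibition of NADPH-dependent glyceraldehyde reduction is measured at the single stated concentration and reported as percent inhibition, the mean of two determinations.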

[2] = molecular target: Aldo-keto reductase family 1 member B1 (Bos taurus) (UniProt P16116); assay: NADPH-dependent inhibition of glyceraldehyde reduction by partially purified aldose reductase from bovine lens at 10e-5 M
In short: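 Partially purified aldose reductase from bovine lens. Inhibition of NADPH-dependent glyceraldehyde reduction was measured at a single test concentration. Values are % inhibition of enzymatic activity, mean of two determinations.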

Rattus norvegicus [3] = assay: In vivo galactitol inhibitory activity measured by its ability to inhibit galactitol accumulation in lens at 6 mg/Kg/day; format: functional, Lens of camera-type eye
In short: (§2)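 Rats (n = 6) fed 20% galactose for 4 days, with compound given in the diet at the stated mg/kg per day. Galactitol accumulation in lens, sciatic nerve or diaphragm is scored as percent inhibition versus the non-treated group, as means of 3–8 drug-treated tissue samples. Dunnett's multiple comparison test applies; NS means p > 0.05.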

Rattus norvegicus [4] = assay: In vivo galactitol inhibitory activity measured by its ability to inhibit galactitol accumulation in diaphragm at 6 mg/Kg/day; format: functional; in short: as §2
Rattus norvegicus [5] = assay: In vivo galactitol inhibitory activity measured by its ability to inhibit galactitol accumulation in sciatic nerve at 6 mg/Kg/day; format: functional
In short: (§3)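 Rats (n = 6) fed 20% galactose for 4 days, with compound given in the diet at the stated daily dose. Galactitol accumulation was measured in lens, sciatic nerve and diaphragm, and % inhibition was taken versus the nontreated group. Means are from three to eight drug-treated tissue samples. Dunnett's multiple comparison test was applied, with p > 0.05 reported as not significant.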

Rattus norvegicus [6] = assay: In vivo galactitol inhibitory activity measured by its ability to inhibit galactitol accumulation in lens at 10 mg/Kg/day; format: functional; conditions: Lens of camera-type eye; in short: as §2
Rattus norvegicus [7] = assay: In vivo galactitol inhibitory activity measured by its ability to inhibit galactitol accumulation in diaphragm at 10 mg/Kg/day; format: functional; in short: as §2
Rattus norvegicus [8] = assay: In vivo galactitol inhibitory activity measured by its ability to inhibit galactitol accumulation in sciatic nerve at 10 mg/Kg/day; format: functional; conditions: Rattus norvegicus, Sciatic nerve; in short: as §3
[9] = molecular target: Aldo-keto reductase family 1 member B1 (Bos taurus) (UniProt P16116); assay: In vitro aldose reductase inhibitory activity measured by NADPH-dependent inhibition of glyceraldehyde reduction in a partially purified bovine lens preparation at 10E-7 M; in short: as §1

inhibition [1] | SMILES | Decrease (Mus musculus) | also measured
– | CC(C)(C)c1ccc(CN2C(=O)c3ccccc3C23CC(=O)NC3=O)cc1 (centres undefined) | <15% | –
0% | CN1C2(CC(=O)NC2=O)c2ccccc2S1(=O)=O (centres undefined) | <15% | inhibition [2]: 40%
– | CN1C(=O)c2ccc(Cl)cc2C12CC(=O)NC2=O (single isomer, unassigned; (+)) | – | Inhibition (Rattus norvegicus [3]): 21%; inhibition in vivo at 6 mg/kg/day (Rattus norvegicus [4]): 67%; inhibition in vivo at 6 mg/kg/day (Rattus norvegicus [5]): 58%
– | Cc1oc(-c2ccccc2)nc1CCOc1ccc(CN2C3(CC(=O)NC3=O)c3ccccc3S2(=O)=O)cc1 (centres undefined) | <15% | –
– | Cc1cc(CN2C3(CC(=O)NC3=O)c3ccccc3S2(=O)=O)ccc1Br (centres undefined) | <15% | –
– | O=C1CC2(C(=O)N1)c1ccccc1C(=O)N2Cc1cccc(Br)c1 (centres undefined) | <15% | –
0% | O=C1CC2(C(=O)N1)c1ccccc1S(=O)(=O)N2Cc1ccc(C(F)(F)F)cc1 (centres undefined) | <15% | inhibition [2]: 34%
– | CSc1ccc(CN2C3(CC(=O)NC3=O)c3ccccc3S2(=O)=O)cc1 (centres undefined) | <15% | –
– | CC(=O)Nc1ccc(CN2C3(CC(=O)NC3=O)c3ccccc3S2(=O)=O)cc1 (centres undefined) | <15% | –
92% | O=C1CC2(C(=O)N1)C(=O)N(Cc1ccc(Br)cc1F)c1c(Cl)cccc12 (centres undefined) | <15% | inhibition in vivo at 10 mg/kg/day (Rattus norvegicus [6]): 36%; inhibition in vivo at 10 mg/kg/day (Rattus norvegicus [7]): 84%; inhibition in vivo at 10 mg/kg/day (Rattus norvegicus [8]): 86%; inhibition [9]: 83%
– | Nc1ccc(CN2C3(CC(=O)NC3=O)c3ccccc3S2(=O)=O)cc1 (centres undefined) | <15% | –
0% | O=C1CC2(C(=O)N1)c1ccccc1S(=O)(=O)N2Cc1ccc(Br)cc1F (centres undefined) | 48% | inhibition [2]: 52%
25% | O=C1CC2(C(=O)N1)c1ccccc1S(=O)(=O)N2Cc1ccc2ccccc2c1Br (centres undefined) | <15% | inhibition [2]: 59%
0% | O=C1CC2(C(=O)N1)c1ccccc1S(=O)(=O)N2Cc1ccc([N+](=O)[O-])cc1 (centres undefined) | <15% | inhibition [2]: 37%
0% | O=C1CC2(C(=O)N1)c1ccccc1S(=O)(=O)N2Cc1ccccc1 (centres undefined) | <15% | inhibition [2]: 45%
– | O=C1CC2(C(=O)N1)c1ccccc1S(=O)(=O)N2Cc1ccc(Br)cc1 (centres undefined) | 37% | –
– | O=C1CC2(C(=O)N1)c1ccccc1C(=O)N2Cc1ccc(I)cc1 (centres undefined) | <15% | –
– | O=C1CC2(C(=O)N1)c1ccccc1S(=O)(=O)N2Cc1ccccc1F (centres undefined) | <15% | –
82% | CN1C(=O)c2cc3ccccc3cc2C12CC(=O)NC2=O (centres undefined) | <15% | inhibition in vivo at 10 mg/kg/day (Rattus norvegicus [6]): 14%; inhibition in vivo at 10 mg/kg/day (Rattus norvegicus [7]): 59%; inhibition in vivo at 10 mg/kg/day (Rattus norvegicus [8]): 47%; inhibition [9]: 37%
– | CCN1C2(CC(=O)NC2=O)c2ccccc2S1(=O)=O (centres undefined) | <15% | –
– | O=C1CC2(C(=O)N1)c1ccccc1S(=O)(=O)N2Cc1ccc(Br)cc1Cl (centres undefined) | <15% | –
– | O=C1CC2(C(=O)N1)c1ccccc1C(=O)N2Cc1ccc(Br)cc1 (centres undefined) | <15% | –
– | CCCCCc1ccc(CN2C(=O)c3ccccc3C23CC(=O)NC3=O)cc1 (centres undefined) | <15% | –
– | CCC(CC)N1C2(CC(=O)NC2=O)c2ccccc2S1(=O)=O (centres undefined) | 31% | –
– | O=C1CC2(C(=O)N1)c1ccccc1S(=O)(=O)N2Cc1ccc(I)cc1 (centres undefined) | <15% | –
